Measured values as given in ChEMBL document CHEMBL1134317, “Synthesis, biological evaluation, and pharmacophore generation of uracil, 4(3H)-pyrimidinone, and uridine derivatives as potent and selective inhibitors of parainfluenza 1 (Sendai) virus” (J Med Chem, 2001).

Assays:
MDCK = assay: Inhibitory activity against Parainfluenza 1 (Sendai) virus (PIV) in MDCK cells; format: functional; conditions: Canis lupus familiaris, read-out: ED50 (the source's name)
How it was run: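 Confluent MDCK monolayers infected with Sendai virus (10 HAU/10⁵ cells) and allowed to adsorb for 1 h at 37 °C. Inoculum removed, cells washed three times with PBS, then given fresh medium with 2% FCS. Compounds added after adsorption at several dilutions and kept until the end. Supernatants harvested at different times after challenge and titrated as hemagglutinin units. ED₅₀ derived from these titres.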

[1] = Minimum toxic concentration required to cause a microscopically detectable alteration of normal cell morphology of MDCK cells; conditions: Sendai virus, read-out: MTC
[2] = test system: NSO mouse myeloma cells (Mus musculus); assay: Cytotoxicity required to inhibit cell proliferation by 50% (tritiated thymidine incorporation in proliferating NSO mouse myeloma cells)

Row | SMILES | EC50 (MDCK) [µM] | MCC [1] [µM] | CC50 [2] [µM]
1 | Cn1c(C[C@@H]2CCCO2)cc(=O)n(C)c1=O | 338 | 446 | 1220
2 | COc1nc(CC2CCCO2)cc(=O)n1C (stereo unspecified) | > 446 | 446 | 1220
3 | CCCOc1nc(CC2(c3ccccc3)CO2)cc(=O)n1C (stereo unspecified) |  | 330 | > 330
4 | Cn1c(CC2(c3ccccc3)CO2)cc(=O)n(C)c1=O (stereo unspecified) |  | 0.37 | 3.7
5 | COc1nc(CC2(C)CCCO2)cc(=O)n1C (stereo unspecified) | 893 | 893 | 1620
6 | Cn1c(C[C@]2(C)CCCO2)cc(=O)n(C)c1=O | 1.11 | > 223 | 1380
7 | CCCCOc1nc(CC2CCCO2)cc(=O)n1C (stereo unspecified) | 195 | 376 | 579
8 | Cn1c(CC23CCCC[C@@H]2O3)cc(=O)n(C)c1=O (stereo partly specified) | > 2 | > 2 | 40
9 | Cn1c([C@H]2O[C@H]2c2ccccc2)cc(=O)n(C)c1=O (racemic) | 0.38 | > 0.8 | 7.7
10 | CCCCOc1nc(CC2(c3ccccc3)CCCO2)cc(=O)n1C (stereo unspecified) | 146 | 292 | 90
11 | COc1nc(CC2(c3ccccc3)CCCO2)cc(=O)n1C (stereo unspecified) | 166 | 383 | 130
12 | Cn1c(CC2(C(C)(C)C)CO2)cc(=O)n(C)c1=O (stereo unspecified) |  | > 0.79 | 7.9
13 | CC1O[C@]1(C)Cc1cc(=O)n(C)c(OC2CCCCC2)n1 (mixture of isomers) |  | 342 | > 342
14 | Cn1c([C@H]2O[C@@H]2c2ccccc2)cc(=O)n(C)c1=O | 193 | 380 | > 380
15 | Cn1c(OC2CCCCC2)nc(CC2(c3ccccc3)CO2)cc1=O (stereo unspecified) |  | 294 | > 294
16 | CCCOc1nc(CC2(c3ccccc3)CCCO2)cc(=O)n1C (stereo unspecified) | 152 | 305 | 170
17 | Cn1c(CC2(C)CO2)cc(=O)n(C)c1=O (stereo unspecified) |  | 0.48 | 4
18 | C[C@H]1O[C@@]1(C)Cc1cc(=O)n(C)c(=O)n1C |  | > 2 | 89
19 | C[C@@H]1O[C@@]1(C)Cc1cc(=O)n(C)c(=O)n1C |  | > 2 | 89
20 | CCCOc1nc(CC2(C)CCCO2)cc(=O)n1C (stereo unspecified) | 187 | > 376 | 860
21 | COc1nc(CC2(c3ccccc3)CO2)cc(=O)n1C (stereo unspecified) | 0.37 | 735 | > 360
22 | Cn1c(OC2CCCCC2)nc(CC2(C)CCCO2)cc1=O (stereo unspecified) | 164 | 326 | 816
23 | CCCOc1nc(CC23CCCC[C@H]2O3)cc(=O)n1C (stereo partly specified) |  | > 352 | > 352
24 | Cn1c(CC23CCC[C@H]2O3)cc(=O)n(C)c1=O (stereo partly specified) |  | > 0.84 | 8.4
25 | Cn1c(C2OC2(C)c2ccccc2)cc(=O)n(C)c1=O (stereo unspecified) |  | > 0.81 | 7.3
26 | Cn1c(C[C@]2(c3ccccc3)CCCO2)cc(=O)n(C)c1=O | 116 | > 333 | 547
27 | CCCOc1nc(CC2CCCO2)cc(=O)n1C (stereo unspecified) | 300 | 397 | 1020
28 | CCCCOc1nc(CC2(C)CCCO2)cc(=O)n1C (stereo unspecified) | 186 | 373 | 1080
29 | CCCOc1nc(CC2(C)CCCO2)cc(OC)n1 (stereo unspecified) | 267 | > 305 | 375
